Series [1] is described as follows: intravenous pharmacokinetics in rats. In kind it is in vivo. The conditions noted are these: male, Wistar Hannover, rat, plasma, 0.1 mg/kg. In a few lines:
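Jugular vein-cannulated male Wistar Hannover rats (250–300 g; n = 3) got a single i.v. bolus at 1 ml/kg. The native peptide was in 10% propylene glycol/90% 20 mM sodium phosphate, pH 7.4; the analog in 10% SEDDs/90% 20 mM phosphate, pH 5. Serial cannula blood was drawn predose and at 0.033–24 hours. Plasma standard curve ran 0.1–250 ng/ml with 1/x2 linear regression.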

The target of a further series is T1, hOTR (oxytocin receptor) (Homo sapiens, UniProt P30559).
T1 sequence (P30559 1-389): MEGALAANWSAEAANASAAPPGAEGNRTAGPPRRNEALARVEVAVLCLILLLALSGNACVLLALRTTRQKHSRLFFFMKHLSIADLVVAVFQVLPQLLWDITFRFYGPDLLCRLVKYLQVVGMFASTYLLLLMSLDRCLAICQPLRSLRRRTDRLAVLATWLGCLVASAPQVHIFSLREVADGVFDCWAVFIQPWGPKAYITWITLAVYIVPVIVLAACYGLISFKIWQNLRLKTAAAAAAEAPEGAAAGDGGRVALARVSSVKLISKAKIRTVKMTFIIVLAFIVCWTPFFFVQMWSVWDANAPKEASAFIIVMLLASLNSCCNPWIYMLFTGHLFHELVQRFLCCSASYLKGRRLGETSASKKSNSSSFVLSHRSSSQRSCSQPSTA
In kind it is cell-based. The conditions noted are these: calcium flux, normalized to control responses. On the technique in general: A change in cytosolic calcium serves as a functional read-out for many receptors and channels.

Series [2] in a line: subcutaneous nondepot pharmacokinetics in mice. In kind it is in vivo, mouse. In a few lines:
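Male C57BL/6J mice (n = 3 per dose) got a single nondepot s.c. injection.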

The nature of series [3]: subcutaneous depot pharmacokinetics in mice. In kind it is in vivo, mouse. In outline:
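Male C57BL/6J mice (n = 2) got a single s.c. injection (100 µl) in a lipid-based gel depot designed for sustained release over at least 48 hours. Retro-orbital blood was drawn at 0.5, 1, 2, 4, 6 and 24 hours. Plasma standard curves were 0.5–1000 ng/ml (analog) and 0.5–500 ng/ml (native peptide), 1/x2 regression. Free concentrations were derived with fu,p.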

The target in another series is V1a receptor (Homo sapiens, UniProt P37288). The series is described as follows: V1a receptor functional agonist assay. The class given is cell-based.
The mark [4] stands for this setting: mice, s.c. 1 mg/kg, nondepot formulation.
Where [5] appears, read: male, C57BL/6J, mouse, plasma, sc, 20 mg/kg.

Sequence of V1a receptor (P37288 whole entry): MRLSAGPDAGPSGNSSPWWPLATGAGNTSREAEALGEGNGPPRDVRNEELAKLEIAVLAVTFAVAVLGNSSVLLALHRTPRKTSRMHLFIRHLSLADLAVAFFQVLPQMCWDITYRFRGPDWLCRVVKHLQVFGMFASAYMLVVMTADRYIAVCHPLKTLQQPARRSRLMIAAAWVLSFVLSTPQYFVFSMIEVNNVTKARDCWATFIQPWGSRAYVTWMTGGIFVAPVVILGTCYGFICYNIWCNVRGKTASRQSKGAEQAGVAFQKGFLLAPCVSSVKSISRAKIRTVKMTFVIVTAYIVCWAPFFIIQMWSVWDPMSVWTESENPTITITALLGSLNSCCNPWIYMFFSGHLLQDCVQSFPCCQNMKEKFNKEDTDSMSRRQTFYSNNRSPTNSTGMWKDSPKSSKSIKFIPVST

As for `CC[C@H](C)[C@@H]1NC(=O)[C@H](Cc2ccc(O)cc2)NC(=O)[C@@H](N)CSSC[C@@H](C(=O)N2CCC[C@H]2C(=O)N[C@@H](CC(C)C)C(=O)NCC(N)=O)NC(=O)[C@H](CC(N)=O)NC(=O)[C@H](CCC(N)=O)NC1=O` [OT, Oxytocin], the clearance (in general, the volume of plasma or blood freed of the substance per unit of time) in series [1] was found to be 17.1 mL/min/kg. In addition, the half-life (commonly the time in which the quantity being followed falls by half) in series [1] was 7.2 min; in series [3] (setting [5]), 438 min. Besides, the OTR % agonist at hOTR (oxytocin receptor) was 100 (n = 70) %. Besides, the peak concentration (Cmax) (usually the maximum level reached in the sampled fluid or tissue) came to 216 nM in series [2] (male, C57BL/6J, mouse, plasma, sc, 1 mg/kg) and 65.4 nM in series [3] (setting [5]). The “free Cmax” value was determined as 191 nM in series [2] (setting [4]) and 58.2 nM in series [3] (mice, s.c. 20 mg/kg, depot formulation). In series [2] (setting [4]), the “time of Cmax postdose” value is 0.25 h. Besides, the V1a % agonist at V1a receptor is 94 (n = 70) %.

The values above are taken from paper PMC4959095 (The Journal of Pharmacology and Experimental Therapeutics, 2016).
